Measurements as given in ChEMBL document CHEMBL2069194, “Synthesis of sulfur containing dihydro-pyrrolo derivatives and their biological evaluation as antioxidants” (Bioorg Med Chem, 2012).
The source made the active and inactive calls. No cut-off for these calls is given here.

What was measured:
[1] = tested on: Radical scavenging activity; assay: Antioxidant activity assessed as reduction of DPPH radical generation at 50 uM incubated for 20 mins at room temperature; format: functional; parameters: scale not given: the % may be the effect or the level left
Outline: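 DPPH radical interaction in ethanol, compound final 50 µM (equimolar with DPPH); ethanol as control. Absorbance at 517 nm read after 20 min at room temperature.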

Glycine max = assay: Inhibition of soybean lipoxygenase using sodium linoleate substrate at 100 uM
Outline: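 Soybean lipoxygenase (0.2 mL of 1/9 × 10^-4 w/v solution in saline) incubated at room temperature with compound in ethanol and sodium linoleate 100 µM. Conversion to 13-hydroperoxylinoleic acid recorded at 234 nm, compared against caffeic acid 600 µM as standard inhibitor.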

[2] = Antioxidant activity assessed as inhibition of linoleic acid peroxidation at 100 uM by AAPH assay by UV spectrometry; format: functional
Outline: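 Linoleic acid dispersion (10 µL of 16 mM) in 0.05 M phosphate buffer pH 7.4 at 37 °C; oxidation started under air by adding 50 µL of 40 mM AAPH, with 10 µL aliquots of compound present. Conjugated diene hydroperoxide formation followed as rise in absorbance at 234 nm; blank run contained same DMSO level.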

| SMILES | Activity [1] | inhibition (Glycine max) [%] | inhibition [2] [%] |
| --- | --- | --- | --- |
| CC(Cc1ccc(O)c(O)c1)C(C)Cc1ccc(O)c(O)c1 (stereo not drawn) | 81% | 64 |  |
| Cc1c(C)c2c(c(C)c1O)CCC(C)(C(=O)O)O2 (stereo not drawn) |  |  | 63 |
| CCCCSC1=N[C@@H](C(=O)OC)[C@@H]2C(=O)N(c3ccccc3)C(=O)[C@H]12 (relative stereo) | 11% | 91 | 82 |
| CCCCSC1=N[C@H](C(=O)OC)[C@@H]2C(=O)N(c3ccccc3)C(=O)[C@H]12 (relative stereo) | 7% | 56 | 89 |
| CCCSC1=N[C@@H](C(=O)OC)[C@@H]2C(=O)N(c3ccccc3)C(=O)[C@H]12 (relative stereo) | 7% | 43 | 86 |
| CCCSC1=N[C@H](C(=O)OC)[C@@H]2C(=O)N(c3ccccc3)C(=O)[C@H]12 (relative stereo) | 9% | 39 | 86 |
| CCSC1=N[C@@H](C(=O)OC)[C@@H]2C(=O)N(c3ccccc3)C(=O)[C@H]12 (relative stereo) | 11% | 81 | 91 |
| CCSC1=N[C@H](C(=O)OC)[C@@H]2C(=O)N(c3ccccc3)C(=O)[C@H]12 (relative stereo) | inactive | 26 | 89 |
| COC(=O)[C@@H]1N=C(SC(C)C)[C@H]2C(=O)N(c3ccccc3)C(=O)[C@H]21 (relative stereo) | 12% | 49 | 89 |
| COC(=O)[C@@H]1N=C(SC)[C@H]2C(=O)N(c3ccccc3)C(=O)[C@H]21 (relative stereo) | 26% | 51 | 93 |
| COC(=O)[C@@H]1N=C(SCc2ccccc2)[C@H]2C(=O)N(c3ccccc3)C(=O)[C@H]21 (relative stereo) | 15% | 83 | 98 |
| COC(=O)[C@H]1N=C(SC(C)C)[C@H]2C(=O)N(c3ccccc3)C(=O)[C@H]21 (relative stereo) | 13% | 44 | 72 |
| COC(=O)[C@H]1N=C(SC)[C@H]2C(=O)N(c3ccccc3)C(=O)[C@H]21 (relative stereo) | 8% |  | 84 |
| COC(=O)[C@H]1N=C(SCc2ccccc2)[C@H]2C(=O)N(c3ccccc3)C(=O)[C@H]21 (relative stereo) | 11% | 73 | 76 |
